According to ChEMBL document CHEMBL1145200, “4-Benzyl and 4-benzoyl-3-dimethylaminopyridin-2(1H)-ones: in vitro evaluation of new C-3-amino-substituted and C-5,6-alkyl-substituted analogues against clinically important HIV mutant strains” (J Med Chem, 2005):

Experiments:
[1] = tested on: Human immunodeficiency virus 1; assay: In vitro inhibitory concentration against HIV F227C mutant strain; format: functional, organism-based
Summary of the method: (§1)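 MT4 human T-lymphoblastoid cells, grown in RPMI 1640 with 10% fetal calf serum and antibiotics at 37 °C under 5% CO2. Mutant HIV-1 strains were added at 200 CCID50/well with 30 000 cells/well across a compound concentration range. After 5 days at 37 °C, viability was read by MTT colorimetry. EC50 is the concentration giving 50% infection relative to the drug-free control.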

[2] = tested on: Human immunodeficiency virus 1; assay: In vitro inhibitory concentration against HIV K103N mutant strain; format: functional, organism-based; summary of the method: as §1
[3] = tested on: Human immunodeficiency virus 1; assay: In vitro inhibitory concentration against HIV K101E and K103N mutant strain; format: functional, organism-based; summary of the method: as §1
[4] = tested on: Human immunodeficiency virus 1; assay: In vitro inhibitory concentration against HIV L100I and K103N mutant strain; format: functional, organism-based; summary of the method: as §1
[5] = tested on: Human immunodeficiency virus 1; assay: In vitro inhibitory concentration value against HIV K103N and Y181C mutant strain; format: functional, organism-based; summary of the method: as §1
[6] = tested on: Human immunodeficiency virus 1; assay: In vitro inhibitory concentration against HIV F227L and V106A mutant strain; format: functional, organism-based; summary of the method: as §1
[7] = tested on: Human immunodeficiency virus 1; assay: In vitro inhibitory concentration against HIV V179E mutant strain; format: functional, organism-based; summary of the method: as §1
[8] = tested on: Human immunodeficiency virus 1; assay: In vitro inhibitory concentration against HIV Y188L mutant strain; format: functional, organism-based; summary of the method: as §1
[9] = tested on: Human immunodeficiency virus 1; assay: In vitro inhibitory concentration against HIV LAI cell line; format: functional, organism-based; conditions: Human immunodeficiency virus 1, LAI
Summary of the method: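 HIV-1 LAI was added at 200 CCID50/well to MT4 human T-lymphoblastoid cells (30 000 cells/well) across a concentration range of compound. Cells were grown in RPMI 1640 with 10% fetal calf serum and antibiotics. After 5 days at 37 °C in 5% CO2, cell viability was read by MTT colorimetry. EC50 was the concentration giving 50% infection versus the drug-free control.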

[10] = tested on: Human immunodeficiency virus 1; assay: In vitro inhibitory concentration against HIV G190A mutant strain; format: functional, organism-based; summary of the method: as §1
[11] = tested on: Human immunodeficiency virus 1; assay: In vitro inhibitory concentration against HIV K101E mutant strain; format: functional, organism-based; summary of the method: as §1
[12] = tested on: Human immunodeficiency virus 1; assay: In vitro inhibitory concentration against HIV V106A mutant strain; format: functional, organism-based; summary of the method: as §1
[13] = tested on: Human immunodeficiency virus 1; assay: In vitro inhibitory concentration against HIV-1 Y181C mutant strain; format: functional, organism-based; summary of the method: as §1
[14] = tested on: Human immunodeficiency virus 1; assay: In vitro inhibitory concentration against HIV L100I mutant strain; format: functional, organism-based; summary of the method: as §1
[15] = tested on: Human immunodeficiency virus 1; assay: Selective index value (ratio of CC50 to IC50 value)against HIV LAI cell line; format: functional
Summary of the method: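 Ratio of CC50 to IC50 against LAI. CC50 came from mock-infected MT4 cultures (30 000 cells/well) given the same compound concentration range, run in parallel with LAI-infected cultures (200 CCID50/well). Incubation was 5 days at 37 °C in 5% CO2, with MTT viability read-out.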

[16] = tested on: Human immunodeficiency virus 1; assay: In vitro inhibitory concentration against HIV E138K mutant strain; format: functional, organism-based; summary of the method: as §1
[17] = tested on: Human immunodeficiency virus 1; assay: In vitro inhibitory concentration against HIV G190S mutant strain; format: functional, organism-based; summary of the method: as §1

| Compound | IC50 [1] | IC50 [2] | IC50 [3] | IC50 [4] | IC50 [5] | IC50 [6] | IC50 [7] | IC50 [8] | IC50 [9] | IC50 [10] | IC50 [11] | IC50 [12] | IC50 [13] | IC50 [14] | SI [15] | IC50 [16] | IC50 [17] |
| --- | --- | --- | --- | --- | --- | --- | --- | --- | --- | --- | --- | --- | --- | --- | --- | --- | --- |
| CCc1c(C)[nH]c(=O)c(N(C)CCOC)c1Cc1cccc(C)c1 | 790 nM | 79 nM | 100 nM | 794 nM | 10000 nM | 3980 nM | 4 nM | 398 nM | 1 nM | 100 nM | 16 nM | 63 nM | 794 nM | 6 nM | 10000 | 8 nM | 39 nM |
| CCc1c(C)[nH]c(=O)c(N(C)CC)c1Cc1cc(C)cc(C)c1 | 1120 nM | 79 nM | 139 nM | 598 nM | 3120 nM |  | 32 nM | 1260 nM | 8 nM | 63 nM | 79 nM | 316 nM | 316 nM | 63 nM | 3980 | 63 nM | 316 nM |
| CCc1c(C)[nH]c(=O)c(N(C)CC)c1Cc1cccc(/C=C/C#N)c1 | 794 nM | 6 nM | 158 nM | 200 nM | 199 nM | 3160 nM | 2 nM | 251 nM | 1 nM | 10 nM | 6 nM | 8 nM | 32 nM | 10 nM | 10000 | 6 nM | 125 nM |
| CCc1c(C)[nH]c(=O)c(N(C)C(C)COC)c1Cc1cc(C)cc(C)c1 (stereo not drawn) | 869 nM | 79 nM | 362 nM | 1000 nM | 8680 nM | 10000 nM | 9 nM | 251 nM | 6 nM | 78 nM | 58 nM |  | 398 nM | 79 nM | 7940 | 17 nM | 62 nM |
| COCCCc1c(C)nc(O)c(N(C)C)c1C(=O)c1cccc(C)c1 | 631 nM | 126 nM | 158 nM | 63 nM | 200 nM | 40 nM | 8 nM | 158 nM | 8 nM | 16 nM | 32 nM | 40 nM | 160 nM | 20 nM | 1260 | 20 nM | 32 nM |
| CCc1c(C)[nH]c(=O)c(N(C)C)c1Cc1cc(C)cc(C)c1 |  | 32 nM |  |  | 794 nM |  |  | 251 nM |  | 63 nM | 16 nM | 40 nM | 100 nM | 50 nM | 12600 |  |  |
| CCc1c(C)[nH]c(=O)c(N(C)C)c1C(=O)c1cc(C)cc(C)c1 | 631 nM | 10 nM | 13 nM | 40 nM | 158 nM | 398 nM | 2 nM | 158 nM |  | 13 nM | 8 nM | 6 nM | 63 nM | 6 nM | 2510 | 5 nM | 4 nM |
| CCc1c(C)[nH]c(=O)c(N(C)CCOC)c1Cc1cc(C)cc(C)c1 | 339 nM | 63 nM | 69 nM | 121 nM | 3340 nM | 2510 nM | 3 nM | 100 nM | 2 nM | 16 nM | 10 nM |  | 316 nM | 3 nM | 20000 | 10 nM | 42 nM |
| CCc1c(C)nc(O)c(N(C)CCOC)c1C(=O)c1cccc(C)c1 | 224 nM | 20 nM | 15 nM | 17 nM | 2810 nM | 251 nM | 1 nM | 1260 nM | 1 nM | 3 nM | 3 nM |  | 631 nM | 8 nM | 79400 | 3 nM | 3 nM |
| CCc1c(CO)nc(O)c(N(C)C)c1C(=O)c1cc(C)cc(C)c1 | 234 nM | 3 nM | 7 nM | 20 nM | 149 nM | 794 nM | 1 nM | 631 nM | 1 nM | 3 nM | 5 nM |  | 72 nM | 1 nM | 12600 | 4 nM | 2 nM |
| O=C1Nc2ccc(Cl)cc2[C@@](C#CC2CC2)(C(F)(F)F)O1 [EFAVIRENZ] |  |  |  | 10000 nM |  | 25 nM | 5 nM |  |  | 10 nM | 6 nM | 40 nM |  | 40 nM |  | 2 nM | 251 nM |
| Cc1ccnc2c1NC(=O)c1cccnc1N2C1CC1 [NEVIRAPINE] | 135 nM |  |  |  | 100000 nM | 163 nM | 195 nM | 100000 nM |  |  |  |  | 10000 nM |  |  | 50 nM | 44 nM |
